Data from paper PMC11303814 (Nature Communications, 2024).
Substitutions are numbered along the chain they refer to. Entries after “also recorded” stand apart in the source; their conditions may differ.

How the values were obtained:
[1] = biological target: T1, biotinylated rP2X7 (Rattus norvegicus, UniProt Q64663); test: Bio-layer interferometry; format: binding; conditions: for rate constant for association (ka) / rate constant for dissociation (kd): 30 °C, PBS pH 7.4, 0.5 mM DDM, 1:1 Langmuir global fit, mean ± SD of three
T1 sequence (Q64663 1-595): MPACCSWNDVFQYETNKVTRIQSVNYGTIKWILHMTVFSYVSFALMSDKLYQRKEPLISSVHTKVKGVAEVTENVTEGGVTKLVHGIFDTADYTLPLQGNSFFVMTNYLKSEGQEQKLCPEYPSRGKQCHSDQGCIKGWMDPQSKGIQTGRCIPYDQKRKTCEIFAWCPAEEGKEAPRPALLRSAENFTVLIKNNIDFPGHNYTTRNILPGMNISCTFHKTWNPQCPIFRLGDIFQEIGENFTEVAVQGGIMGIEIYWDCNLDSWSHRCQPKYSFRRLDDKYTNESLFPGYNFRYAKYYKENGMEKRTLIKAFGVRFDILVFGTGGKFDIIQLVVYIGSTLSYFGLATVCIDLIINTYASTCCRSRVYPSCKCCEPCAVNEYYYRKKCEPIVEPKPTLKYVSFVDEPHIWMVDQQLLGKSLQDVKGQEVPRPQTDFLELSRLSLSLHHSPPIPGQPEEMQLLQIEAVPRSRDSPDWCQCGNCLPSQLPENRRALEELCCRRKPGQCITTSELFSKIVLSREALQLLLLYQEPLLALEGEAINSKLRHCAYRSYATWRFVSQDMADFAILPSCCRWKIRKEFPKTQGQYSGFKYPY
In short: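 Full-length rat P2X7 expressed in HEK293 GnTI cells by BacMam, purified in DDM/CHS (TALON, SEC), then biotinylated with NHS-PEG12-biotin at pH 8.0, 23 °C, 60 min. Loaded at 50 µg/ml onto streptavidin tips, blocked with biocytin. Threefold agonist dilutions (ATP 30–0.12 µM; BzATP 3.3–0.014 µM): 90 s association, 300 s (ATP) or 800 s (BzATP) dissociation. Double reference subtraction used biocytin sensors and zero analyte. KD = kd/ka.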

[2] = biological target: T2, rP2X7 K127A (Rattus norvegicus, UniProt Q64663, K127A); test: TEVC deactivation time; format: cell-based; conditions: after 100 μM ATP or 10 μM BzATP
T2 sequence (Q64663 1-595 K127A): T1 sequence (Q64663 1-595) with K127A
In short: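 Xenopus oocytes injected with 50 nL of 10 ng/µL mutant rP2X7 mRNA, expressed ~20 h, clamped in pH 7.4 HEPES buffer with 0.1 mM flufenamic acid and EDTA. Currents were evoked by 100 µM ATP or 10 µM BzATP. τ is the time for current to return to 63% of baseline after agonist removal, from a one- or two-phase decay fit. Done in triplicate over first to third applications per oocyte; mean ± SD.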

[3] = biological target: T2, rP2X7 K127A; test: TEVC dose response; format: cell-based; conditions: read-out: EC50 (apparent affinity), mean ± SD, triplicate
In short: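 TEVC was run on Xenopus oocytes ~20 h after injection of wild-type or mutant rP2X7 mRNA, in pH 7.4 HEPES buffer with 0.1 mM flufenamic acid. Receptors were facilitated at 100 µM before recording. Dilution series: ATP 1.5 mM–2 µM (7 points), BzATP 300–0.14 µM (8 points). Responses were normalized to the largest concentration, fitted by nonlinear regression for EC50, and averaged across triplicates (mean ± SD).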

[4] = biological target: T3, rP2X7 triple mutant (R125A/Q143A/I214A) (Rattus norvegicus, UniProt Q64663, I214A/Q143A/R125A); test: TEVC efficacy experiments, triple mutant rP2X7 in oocytes; format: cell-based; conditions: identical concentrations
T3 sequence (Q64663 1-595 R125A/Q143A/I214A): T1 sequence (Q64663 1-595) with R125A, Q143A, I214A
In short: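 Oocytes expressing rP2X7 (~20 h after mRNA injection), TEVC in pH 7.4 HEPES/flufenamic acid buffer. Each oocyte first received 100 µM ATP as the normalization reference, then sequentially 50 µM ATP, 50 µM BzATP, 100 µM ATP and 100 µM BzATP, with buffer washout to baseline between applications. Normalized currents are from triplicates per concentration per construct; mean ± SD.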

rate constant for association (ka) ([1]; BLI) | rate constant for dissociation (kd) ([1]; BLI) | higher binding affinity (KD) than ATP ([1]; BLI, rP2X7) | deactivation lifetime τ [2] | EC50 [3] | affinity for rP2X7 lower than that of human P2X3 ([1]; KD rP2X7 vs human P2X3) | affinity for rP2X7 lower than that of zebra fish P2X4 ([1]; KD rP2X7 vs zebra fish P2X4) | Compound | efficacy (agonist character, current amplitude) [4]
3.7 ± 1.0 x10^5 M^−1s^−1 | 2.6 ± 1.0 x10^−3 s^−1 | ~ 70 fold | 21 ± 6.2 s | 2.9 ± 0.4 µM | – | – | BzATP | equivalent agonists in terms of efficacy; also recorded: equal current amplitudes
9.4 ± 2.4 x10^4 M^−1s^−1 | 5.1 ± 2.5 x10^−2 s^−1 | – | 2.3 ± 0.7 s | 22 ± 3 µM | approximately 190 fold | ~46 fold | Nc1ncnc2c1ncn2[C@@H]1O[C@H](COP(=O)(O)OP(=O)(O)OP(=O)(O)O)[C@@H](O)[C@H]1O [ATP] | equivalent agonists in terms of efficacy; also recorded: equal current amplitudes
